Test results: ChEMBL document CHEMBL1122395, “Tetracyclic chromophoric analogues of actinomycin D: synthesis, structure elucidation and interconvertibility from one form to another, antitumor activity, and structure-activity relationships” (1983)
Converted amounts (≈) assume the structure as drawn.

Tests used:
Nucleic Acid = experiment: Melting temperature of DNA-drug complex minus melting temperature of purified calf-thymus DNA; format: functional; conditions: Bos taurus
P388 [1] = experiment: Median survival time observed in P-388 cells infected male CDF1 hybrid mice after intraperitoneal administration at 450 ug/kg optimal dose; format: functional, Mus musculus
Method in brief: (§1)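 Male CDF1 mice, seven per group, given 10^6 P388 cells ip on day 0. Drugs were given ip in 10% Me2SO-saline on days 1, 5 and 9, with solutions kept at 0-4 °C, protected from light and checked for homogeneity by HPLC. A range of doses was run and the optimal nontoxic dose reported. Read-outs were median survival time, percent increase in life span, and cures (over-60-day survivors, average of two experiments).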

CCRF-CEM = experiment: Growth inhibitory activity against human lymphoblastic leukemia cells(CCRF-CEM); format: functional; conditions: read-out: ID50 (the source's name)
Method in brief: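 Log-phase human lymphoblastic leukemia CCRF-CEM cells grown in suspension culture. Compounds dissolved in Me2SO, final growth medium contained 5% Me2SO. Test solutions kept at 0-4 °C, protected from light, homogeneity checked by HPLC before testing. ID50 reported in ng/mL.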

Mus musculus = organism: Mus musculus; experiment: Male CDF1 hybrid treated mice out of seven which survived over 60 days after the treatment.; format: functional; method in brief: as §1
P388 [2] = experiment: Percent increase in life span observed in P-388 cells infected male CDF1 hybrid mice after intraperitoneal administration at 450 ug/kg optimal dose; format: functional, Mus musculus; method in brief: as §1
P388 [3] = experiment: Median survival time observed in P-388 cells infected male CDF1 hybrid mice after intraperitoneal administration at 750 ug/kg optimal dose; format: functional, Mus musculus; method in brief: as §1
P388 [4] = experiment: Percent increase in life span observed in P-388 cells infected male CDF1 hybrid mice after intraperitoneal administration at 750 ug/kg optimal dose; format: functional, Mus musculus; method in brief: as §1
P388 [5] = experiment: Median survival time observed in P-388 cells infected male CDF1 hybrid mice after intraperitoneal administration at 1800 ug/kg optimal dose; format: functional, Mus musculus; method in brief: as §1
P388 [6] = experiment: Percent increase in life span observed in P-388 cells infected male CDF1 hybrid mice after intraperitoneal administration at 1800 ug/kg optimal dose; format: functional, Mus musculus; method in brief: as §1
P388 [7] = experiment: Median survival time observed in P-388 cells infected male CDF1 hybrid mice after intraperitoneal administration at 600 ug/kg optimal dose; format: functional, Mus musculus; method in brief: as §1
P388 [8] = experiment: Percent increase in life span observed in P-388 cells infected male CDF1 hybrid mice after intraperitoneal administration at 600 ug/kg optimal dose; format: functional, Mus musculus; method in brief: as §1
P388 [9] = experiment: Percent increase in life span observed in P-388 cells infected male CDF1 hybrid mice after intraperitoneal administration at 900 ug/kg optimal dose; format: functional, Mus musculus; method in brief: as §1
P388 [10] = experiment: Median survival time observed in P-388 cells infected male CDF1 hybrid mice after intraperitoneal administration at 900 ug/kg optimal dose; format: functional, Mus musculus; method in brief: as §1

Structure (SMILES) | IC50 (CCRF-CEM) [µg/mL] | Cures (Mus musculus) | MST (P388 [7]) [days] | ILS (P388 [8]) [%] | other results
Cc1c2oc3c(C)c(O)c(N)c(C(=O)N[C@H]4C(=O)N[C@@H](C(C)C)C(=O)N5CCC[C@H]5C(=O)N(C)CC(=O)N(C)[C@H](C(C)C)C(=O)O[C@H]4C)c3nc-2c(C(=O)N[C@@H]2C(=O)N[C@H](C(C)C)C(=O)N3CCC[C@@H]3C(=O)N(C)CC(=O)N(C)[C@@H](C(C)C)C(=O)O[C@@H]2C)cc1=O |  |  |  |  | ΔTm (Nucleic Acid): 6.7 °C
Cc1nc2c(C(=O)N[C@@H]3C(=O)N[C@H](C(C)C)C(=O)N4CCC[C@H]4C(=O)N(C)CC(=O)N(C)[C@@H](C(C)C)C(=O)O[C@@H]3C)c3nc4c(C(=O)N[C@@H]5C(=O)N[C@H](C(C)C)C(=O)N6CCC[C@H]6C(=O)N(C)CC(=O)N(C)[C@@H](C(C)C)C(=O)O[C@@H]5C)cc(=O)c(C)c-4oc3c(C)c2o1 | 0.23 (≈ 0.178 µM) | 1 |  |  | MST (P388 [1]): 31 days; ILS (P388 [2]): 182%
Cc1c2oc3c(C)c4oc(-c5ccccc5)nc4c(C(=O)N[C@@H]4C(=O)N[C@H](C(C)C)C(=O)N5CCC[C@H]5C(=O)N(C)CC(=O)N(C)[C@@H](C(C)C)C(=O)O[C@@H]4C)c3nc-2c(C(=O)N[C@@H]2C(=O)N[C@H](C(C)C)C(=O)N3CCC[C@H]3C(=O)N(C)CC(=O)N(C)[C@@H](C(C)C)C(=O)O[C@@H]2C)cc1=O | 0.31 (≈ 0.228 µM) | 2 |  |  | MST (P388 [3]): 44 days; ILS (P388 [4]): 300%
Cc1ccc(C(=O)N[C@@H]2C(=O)N[C@H](C(C)C)C(=O)N3CCC[C@H]3C(=O)N(C)CC(=O)N(C)[C@@H](C(C)C)C(=O)O[C@@H]2C)c2c1Oc1c(c(C(=O)N[C@@H]3C(=O)N[C@H](C(C)C)C(=O)N4CCC[C@H]4C(=O)N(C)CC(=O)N(C)[C@@H](C(C)C)C(=O)O[C@@H]3C)c3nc(-c4c(F)c(F)c(F)c(F)c4F)c(=O)oc3c1C)N2 | 0.64 (≈ 0.438 µM) | 1 |  |  | MST (P388 [5]): 31.5 days; ILS (P388 [6]): 186%
Cc1ccc(C(=O)N[C@@H]2C(=O)N[C@H](C(C)C)C(=O)N3CCC[C@H]3C(=O)N(C)CC(=O)N(C)[C@@H](C(C)C)C(=O)O[C@@H]2C)c2c1Oc1c(c(C(=O)N[C@@H]3C(=O)N[C@H](C(C)C)C(=O)N4CCC[C@H]4C(=O)N(C)CC(=O)N(C)[C@@H](C(C)C)C(=O)O[C@@H]3C)c3nc(-c4ccccc4)c(=O)oc3c1C)N2 | 0.44 (≈ 0.321 µM) | 2 | 45 | 309 | 
Cc1c2oc3c(C)c4oc(-c5c(F)c(F)c(F)c(F)c5F)nc4c(C(=O)N[C@@H]4C(=O)N[C@H](C(C)C)C(=O)N5CCC[C@H]5C(=O)N(C)CC(=O)N(C)[C@@H](C(C)C)C(=O)O[C@@H]4C)c3nc-2c(C(=O)N[C@@H]2C(=O)N[C@H](C(C)C)C(=O)N3CCC[C@H]3C(=O)N(C)CC(=O)N(C)[C@@H](C(C)C)C(=O)O[C@@H]2C)cc1=O | 0.63 (≈ 0.435 µM) | 1 |  |  | ILS (P388 [9]): 172%; MST (P388 [10]): 3 days
Cc1ccc(C(=O)N[C@@H]2C(=O)N[C@H](C(C)C)C(=O)N3CCC[C@H]3C(=O)N(C)CC(=O)N(C)[C@@H](C(C)C)C(=O)O[C@@H]2C)c2c1Oc1c(c(C(=O)N[C@@H]3C(=O)N[C@H](C(C)C)C(=O)N4CCC[C@H]4C(=O)N(C)CC(=O)N(C)[C@@H](C(C)C)C(=O)O[C@@H]3C)c3nc(-c4ccc(Cl)cc4)c(=O)oc3c1C)N2 | 1.6 (≈ 1.14 µM) | 0 | 29 | 164 | 
Cc1ccc(C(=O)N[C@@H]2C(=O)N[C@H](C(C)C)C(=O)N3CCC[C@H]3C(=O)N(C)CC(=O)N(C)[C@@H](C(C)C)C(=O)O[C@@H]2C)c2c1Oc1c(c(C(=O)N[C@@H]3C(=O)N[C@H](C(C)C)C(=O)N4CCC[C@H]4C(=O)N(C)CC(=O)N(C)[C@@H](C(C)C)C(=O)O[C@@H]3C)c3nc(-c4ccccc4)oc3c1C)N2 | 9 (≈ 6.7 µM) | 0 |  |  | ILS (P388 [9]): 109%; MST (P388 [10]): 23 days
Cc1ccc(C(=O)N[C@@H]2C(=O)N[C@H](C(C)C)C(=O)N3CCC[C@H]3C(=O)N(C)CC(=O)N(C)[C@@H](C(C)C)C(=O)O[C@@H]2C)c2c1Oc1c(c(C(=O)N[C@@H]3C(=O)N[C@H](C(C)C)C(=O)N4CCC[C@H]4C(=O)N(C)CC(=O)N(C)[C@@H](C(C)C)C(=O)O[C@@H]3C)c3nc(-c4cccc(Cl)c4)c(=O)oc3c1C)N2 | 1.6 (≈ 1.14 µM) | 0 | 29 | 164 | 
